Measurements: ChEMBL document CHEMBL1148346, “Tiplaxtinin, a novel, orally efficacious inhibitor of plasminogen activator inhibitor-1: design, synthesis, and preclinical characterization” (J Med Chem, 2004)

Experiments:
[1] = target: Plasminogen activator inhibitor 1 (Homo sapiens, UniProt P05121); experiment: Inhibition of human plasminogen activator inhibitor-1
[2] = Relative bioavailability after oral dose of compound at 3 mg/kg in dogs; assay type: ADME, organism-based, Canis lupus familiaris; settings: dog, in vivo
Procedure, shortened: (§1)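 Male beagle dogs given a single oral dose of 3 mg/kg. Plasma sampled, with Cmax and half-life derived and relative bioavailability calculated.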

[3] = Apparent half-life after single intravenous bolus of 1 mg/kg in dogs; assay type: ADME, organism-based, Canis lupus familiaris; parameters: dose 1 mg/kg, route intravenous; settings: dog, in vivo
Procedure, shortened: (§2)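 Male beagle dogs given a single iv bolus of 1 mg/kg. Plasma sampled, with apparent half-life, Cmax and AUC0-∞ derived.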

[4] = AUC after administration at 2000 mg/kg/day in rats; assay type: ADME, organism-based; settings: rat, plasma
[5] = AUC after administration at 100 mg/kg/day in dogs; assay type: ADME, organism-based, Canis lupus familiaris; settings: dog, plasma
[6] = AUC0-infinity after single intravenous bolus of 1 mg/kg in dogs; assay type: ADME, organism-based, Canis lupus familiaris; parameters: time infinity, dose 1 mg/kg, route intravenous; settings: dog, plasma; procedure, shortened: as §2
[7] = Cmax after oral dose of compound at 3 mg/kg in dogs; assay type: ADME, organism-based, Canis lupus familiaris; parameters: dose 3 mg/kg, route oral; settings: dog, in vivo; procedure, shortened: as §1
[8] = Half-life after oral dose of compound at 3 mg/kg in dogs; assay type: ADME, organism-based, Canis lupus familiaris; parameters: dose 3 mg/kg, route oral; settings: dog, in vivo; procedure, shortened: as §1
[9] = Cmax after repeated oral dose of compound at 1 mg/kg in rats; assay type: ADME, organism-based; parameters: dose 1 mg/kg, route oral; settings: rat, in vivo
Procedure, shortened: (§3)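 Male SD rats given repeated oral doses of 1 mg/kg. Plasma concentrations measured, with Cmax, half-life and AUC0-24 derived.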

[10] = Cmax after single intravenous bolus of 1 mg/kg in rats; assay type: ADME, organism-based; parameters: dose 1 mg/kg, route intravenous; settings: rat, in vivo
[11] = Half-life after repeated oral dose of compound at 1 mg/kg in rats; assay type: ADME, organism-based; parameters: dose 1 mg/kg, route oral; settings: rat, in vivo; procedure, shortened: as §3
[12] = Apparent half-life after single intravenous bolus of 1 mg/kg in rats; assay type: ADME, organism-based; parameters: dose 1 mg/kg, route intravenous; settings: rat, in vivo
[13] = AUC0-24 after repeated oral dose of compound at 1 mg/kg in rats; assay type: ADME, organism-based; parameters: time < 24 hr, dose 1 mg/kg, route oral; settings: rat, plasma; procedure, shortened: as §3
[14] = AUC0-infinity after single intravenous bolus of 1 mg/kg in rats; assay type: ADME, organism-based; parameters: time infinity, dose 1 mg/kg, route intravenous; settings: rat, plasma
[15] = system: Canis familiaris; experiment: Oral efficacy in dog thrombosis model at 3 mg/kg expressed as occlusion time; assay type: functional, Canis lupus familiaris
Procedure, shortened: (§4)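 Anesthetized dogs dosed orally, then an electrolytic injury made in the coronary artery lumen. Occlusion was taken as zero flow, and flow, occlusion time and spontaneous reperfusion were monitored over 4 h. Three dogs per group, mean ± SEM.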

[16] = system: Canis familiaris; experiment: Oral efficacy in dog thrombosis model at 3 mg/kg expressed as arterial occlusion; assay type: functional, Canis lupus familiaris; procedure, shortened: as §4
[17] = system: Canis familiaris; experiment: Oral efficacy in dog thrombosis model at 3 mg/kg expressed as spontaneous reperfusion; assay type: functional, Canis lupus familiaris; procedure, shortened: as §4
[18] = system: Rattus norvegicus; experiment: Oral efficacy in rat thrombosis model at 1 mg/kg expressed as carotid flow reduction; assay type: functional
Procedure, shortened: (§5)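 Anesthetized, instrumented rats dosed orally before chemical induction of an occlusive carotid artery thrombus. Time to occlusion, carotid flow, patency and thrombus weight compared with vehicle, four rats per group, mean ± SEM.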

[19] = system: Rattus norvegicus; experiment: Oral efficacy in rat thrombosis model at 1 mg/kg expressed as arterial occlusion; assay type: functional; procedure, shortened: as §5
[20] = system: Rattus norvegicus; experiment: Oral efficacy in rat thrombosis model at 1 mg/kg expressed as occlusion time; assay type: functional; procedure, shortened: as §5
[21] = system: Rattus norvegicus; experiment: Oral efficacy in rat thrombosis model at 1 mg/kg expressed as thrombus weight; assay type: functional; procedure, shortened: as §5
[22] = Cmax after single intravenous bolus of 1 mg/kg in dogs; assay type: ADME, organism-based, Canis lupus familiaris; parameters: dose 1 mg/kg, route intravenous; settings: dog, in vivo; procedure, shortened: as §2
[23] = system: Canis familiaris; experiment: Oral efficacy in dog thrombosis model at 3 mg/kg expressed as coronary flow reduction

Chain of Plasminogen activator inhibitor 1 (P05121 whole entry): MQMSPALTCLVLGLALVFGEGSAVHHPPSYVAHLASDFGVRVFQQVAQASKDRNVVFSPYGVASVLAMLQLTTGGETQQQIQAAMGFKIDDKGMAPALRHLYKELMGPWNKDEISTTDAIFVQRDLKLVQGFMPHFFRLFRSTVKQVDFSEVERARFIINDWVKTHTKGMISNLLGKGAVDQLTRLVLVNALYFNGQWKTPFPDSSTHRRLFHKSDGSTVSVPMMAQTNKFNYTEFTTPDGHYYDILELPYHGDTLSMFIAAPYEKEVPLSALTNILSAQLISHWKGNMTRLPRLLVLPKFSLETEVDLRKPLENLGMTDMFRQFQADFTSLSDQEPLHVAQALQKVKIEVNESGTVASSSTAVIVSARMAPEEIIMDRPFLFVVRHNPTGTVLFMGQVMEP

`CC(C)(C)c1ccc(Cn2cc(C(=O)C(=O)O)c3ccc(-c4ccc(OC(F)(F)F)cc4)cc32)cc1` showed an IC50 [1] greater than 50 µM.
Compound `CC(C)(C)c1ccc(Cn2cc(C(=O)C(=O)O)c3cc(-c4cccc(C(C)(C)C)c4)ccc32)cc1` has an IC50 [1] of 10 µM.
Work on `Cc1cccc(-c2ccc3c(c2)c(C(=O)C(=O)O)cn3Cc2ccc(C(C)(C)C)cc2)c1` [ALEPLASININ] yielded an IC50 [1] of 8.6 µM.
With `CN(C)CCSc1ccc(/C=c2\[nH]c(=O)/c(=C/c3ccccc3)[nH]c2=O)s1` the IC50 [1] was 8 µM.
`COc1cccc(-c2ccc3c(c2)c(C(=O)C(=O)O)cn3Cc2ccc(C(C)(C)C)cc2)c1` showed an IC50 [1] of 21 µM.
In the case of `O=C(O)C(=O)c1cn(Cc2ccc(F)cc2)c2cc(-c3ccccc3)ccc12`, the IC50 [1] is reported as 35 µM.
Work on `CC(C)(C)c1ccc(Cn2cc(C(=O)C(=O)O)c3cc(-c4ccc(OC(F)(F)F)cc4)ccc32)cc1` yielded an IC50 [1] of 16 µM.
With `O=C(O)C(=O)c1cn(Cc2ccccc2)c2cc(-c3ccc(OC(F)(F)F)cc3)ccc12` the IC50 [1] was 17 µM.
For `O=C(O)C(=O)c1cn(Cc2ccccc2)c2cc(-c3ccccc3)ccc12`, the IC50 [1] was 26 µM.
Work on `O=C(O)C(=O)c1cn(Cc2ccccc2)c2ccc(-c3ccc(OC(F)(F)F)cc3)cc12` [TIPLASININ] yielded a bioavailability [2] of 32%, a half-life [3] of 3.73 h and an AUC [4] of roughly 1510 µg·h/mL. For the same compound, the AUC [5] was roughly 613 µg·h/mL, the AUC(0-inf) [6] was 20.5 µg·h/mL and the Cmax [7] was 2140 ng/mL. It also gave a half-life [8] of 5.42 h, a Cmax [9] of 230 ng/mL and a Cmax [10] of 4950 ng/mL. For the same compound, the half-life [11] was 4.1 h, the half-life [12] was 2.95 h and the AUC at 24 h [13] was 0.96 µg·h/mL. The AUC(0-inf) [14] was 2.45 µg·h/mL, the Occlusion time [15] was 71.6 min and the Arterial occlusion [16] was 100%. For the same compound, the Spontaneous reperfusion [17] was 100%, the Carotid flow reduction [18] was 47.3% and the Arterial occlusion [19] was 25%. The Occlusion time [20] was 50.5 min, the Thrombus weight [21] was 0.5 mg and the Cmax [22] was 13400 ng/mL. It also gave a Coronary flow reduction [23] of 66%.
`O=C(O)C(=O)c1cn(Cc2ccccc2)c2cccc(-c3ccc(OC(F)(F)F)cc3)c12` gave an IC50 [1] greater than 50 µM.
In the case of `O=C(Nc1ccc(Cl)c(Cl)c1)c1ccc(CNc2cc([N+](=O)[O-])ccc2C(=O)O)cc1`, the IC50 [1] is reported as 13 µM.
With `O=C(O)c1ccc(-n2c(-c3ccccc3)cc3c2CCc2ccccc2-3)cc1O` the IC50 [1] was 13 µM.
